How the values were obtained:
Mus musculus [1] = test: The in vivo tissue distribution of mouse blood without Propranolol preadministration in 40 min, value was fractional dose per fractional body weight of the organ
Mus musculus [2] = test: The in vivo tissue distribution of mouse lung without Propranolol preadministration in 40 min, value was fractional dose per fractional body weight of the organ
Mus musculus [3] = test: The in vivo tissue distribution of mouse lung without Propranolol preadministration in 10 min, value was fractional dose per fractional body weight of the organ
Mus musculus [4] = test: The in vivo tissue distribution of mouse bone with Propranolol administration after 180 min, value was fractional dose per fractional body weight of the organ; format: ADME, organism-based, Bone element; settings: 3 h
Summary of the method: (§1)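 Male CF-1 mice (25–30 g), given 2 mg sodium pentobarbital ip 30 min before tracer. Blocked groups received propranolol iv by tail vein, 0.1 mL of 1 mg/mL. About 30 min later, 0.1 mL of [18F]tracer (1–2 mCi/mL) was injected by tail vein. Mice were killed by cervical dislocation at set times, and organs were weighed and counted. Uptake is %ID/g × body weight/100, average ± SD; n=5 for heart, brain, blood, lung, kidney, liver and bone.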

Mus musculus [5] = test: The in vivo tissue distribution of mouse heart with Propranolol administration after 20 min, value was fractional dose per fractional body weight of the organ; format: ADME, organism-based
Summary of the method: (§2)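 Male CF-1 mice (25–30 g), anesthetised with 2 mg sodium pentobarbital ip 30 min before tracer. Where blocked, propranolol iv via tail vein (0.1 mL of […]; […]) about 30 min before tracer. Tracer given by tail vein, 0.1 mL at 1–2 mCi/mL. Mice killed by cervical dislocation at set times, organs weighed and counted. %ID/g × body weight/100 gives unitless uptake. Heart, brain, blood, lung, kidney, liver and bone n=5; average ± SD.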

Mus musculus [6] = test: The in vivo tissue distribution of mouse blood with Propranolol preadministration in 10 min, value was fractional dose per fractional body weight of the organ; format: ADME, organism-based
Summary of the method: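 Male CF-1 mice, 25–30 g, anesthetized with 2 mg sodium pentobarbital ip. Propranolol pretreatment was 0.1 mL of 1 mg/mL iv by tail vein. About 30 min later, 0.1 mL of 1–2 mCi/mL [18F]tracer was given by tail vein. Mice were killed by cervical dislocation at set times. Organs were weighed and counted against weighed dose standards. %ID/g × body weight/100 gave fractional dose per fractional body weight. Blood and heart n=5.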

Mus musculus [7] = test: The in vivo tissue distribution of mouse kidney with Propranolol administration after 10 min, value was fractional dose per fractional body weight of the organ; format: ADME, organism-based
Summary of the method: as §1

Mus musculus [8] = test: The in vivo tissue distribution of mouse blood without Propranolol preadministration in 60 min, value was fractional dose per fractional body weight of the organ; settings: 1 h
[9] = The in vivo tissue distribution of mouse kidney without Propranolol preadministration in 180 min, value was fractional dose per fractional body weight of the organ; settings: 3 h
Mus musculus [10] = test: The in vivo tissue distribution of mouse lung with Propranolol administration after 40 min, value was fractional dose per fractional body weight of the organ; format: ADME, organism-based
Summary of the method: (§3)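 Male CF-1 mice (25–30 g) anaesthetised with 2 mg sodium pentobarbital ip; blocked group given 0.1 mL of […] propranolol iv via tail vein (200 μg, 6.6 mg/kg), tracer 30 min later. 0.1 mL of 1–2 mCi/mL [18F]-labelled enantiomer iv via tail vein; killed by cervical dislocation, organs weighed and counted against weighed standards. %ID/g × body weight/100 gives unitless uptake; five mice per point (heart, blood, lung, kidney, liver, bone); mean ± SD.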

Mus musculus [11] = test: The in vivo tissue distribution of mouse blood with Propranolol administration after 60 min, value was fractional dose per fractional body weight of the organ; format: ADME, organism-based; settings: 1 h
Summary of the method: as §2

Mus musculus [12] = test: The in vivo tissue distribution of mouse heart with Propranolol administration after 10 min, value was fractional dose per fractional body weight of the organ; format: ADME, organism-based
Summary of the method: as §3

Mus musculus [13] = test: The in vivo tissue distribution of mouse liver with Propranolol administration after 10 min, value was fractional dose per fractional body weight of the organ; format: ADME, organism-based
Summary of the method: as §1

Mus musculus [14] = test: The in vivo tissue distribution of mouse bone with Propranolol administration after 90 min, value was fractional dose per fractional body weight of the organ; format: ADME, organism-based, Bone element; settings: 1.5 h
Summary of the method: as §2

Mus musculus [15] = test: The in vivo tissue distribution of mouse kidney without Propranolol preadministration in 40 min, value was fractional dose per fractional body weight of the organ
Mus musculus [16] = test: The in vivo tissue distribution of mouse bone with Propranolol preadministration in 20 min, value was fractional dose per fractional body weight of the organ; format: ADME, organism-based, Bone element
Summary of the method: as §2

Mus musculus [17] = test: The in vivo tissue distribution of mouse lung without Propranolol preadministration in 180 min, value was fractional dose per fractional body weight of the organ; settings: 3 h
Mus musculus [18] = test: The in vivo tissue distribution of mouse blood with Propranolol administration after 120 min, value was fractional dose per fractional body weight of the organ; format: ADME, organism-based; settings: 2 h
Summary of the method: as §1

Mus musculus [19] = test: The in vivo tissue distribution of mouse kidney with Propranolol administration after 60 min, value was fractional dose per fractional body weight of the organ; format: ADME, organism-based; settings: 1 h
Summary of the method: as §3

Mus musculus [20] = test: The in vivo tissue distribution of mouse heart with Propranolol preadministration in 180 min, value was fractional dose per fractional body weight of the organ; format: ADME, organism-based; settings: 3 h
Summary of the method: as §1

Mus musculus [21] = test: The in vivo tissue distribution of mouse heart without Propranolol preadministration in 40 min, value was fractional dose per fractional body weight of the organ
Mus musculus [22] = test: The in vivo tissue distribution of mouse heart with Propranolol preadministration in 10 min, value was fractional dose per fractional body weight of the organ; format: ADME, organism-based
Summary of the method: as §2

Mus musculus [23] = test: The in vivo tissue distribution of mouse kidney with Propranolol administration after 180 min, value was fractional dose per fractional body weight of the organ; format: ADME, organism-based; settings: 3 h
Summary of the method: as §2

Mus musculus [24] = test: The in vivo tissue distribution of mouse kidney without Propranolol preadministration in 20 min, value was fractional dose per fractional body weight of the organ
Mus musculus [25] = test: The in vivo tissue distribution of mouse liver with Propranolol administration after 20 min, value was fractional dose per fractional body weight of the organ; format: ADME, organism-based
Summary of the method: as §1

Mus musculus [26] = test: The in vivo tissue distribution of mouse blood with Propranolol administration after 180 min, value was fractional dose per fractional body weight of the organ; format: ADME, organism-based; settings: 3 h
Summary of the method: as §1

Mus musculus [27] = test: The in vivo tissue distribution of mouse liver with Propranolol administration after 60 min, value was fractional dose per fractional body weight of the organ; format: ADME, organism-based; settings: 1 h
Summary of the method: as §3

Mus musculus [28] = test: The in vivo tissue distribution of mouse liver without Propranolol preadministration in 180 min, value was fractional dose per fractional body weight of the organ; settings: 3 h
Mus musculus [29] = test: The in vivo tissue distribution of mouse bone with Propranolol preadministration in 40 min, value was fractional dose per fractional body weight of the organ; format: ADME, organism-based, Bone element
Summary of the method: as §2

Mus musculus [30] = test: The in vivo tissue distribution of mouse bone with Propranolol preadministration in 90 min, value was fractional dose per fractional body weight of the organ; format: ADME, organism-based, Bone element; settings: 1.5 h
Summary of the method: as §3

Mus musculus [31] = test: The in vivo tissue distribution of mouse kidney with Propranolol administration after 20 min, value was fractional dose per fractional body weight of the organ; format: ADME, organism-based
Summary of the method: as §1

SMILES | Dose/organ (Mus musculus [1]) | Dose/organ (Mus musculus [2]) | Dose/organ (Mus musculus [3]) | Dose/organ (Mus musculus [4]) | Dose/organ (Mus musculus [5]) | Dose/organ (Mus musculus [6]) | Dose/organ (Mus musculus [7]) | Dose/organ (Mus musculus [8]) | Dose/organ [9] | Dose/organ (Mus musculus [10]) | Dose/organ (Mus musculus [11]) | Dose/organ (Mus musculus [12]) | Dose/organ (Mus musculus [13]) | Dose/organ (Mus musculus [14]) | Dose/organ (Mus musculus [15]) | Dose/organ (Mus musculus [16]) | Dose/organ (Mus musculus [17]) | Dose/organ (Mus musculus [18]) | Dose/organ (Mus musculus [19]) | Dose/organ (Mus musculus [20]) | also measured
CC(C[18F])NC[C@H](O)COc1cccc2[nH]c3ccccc3c12 (some centres not stated) | 0.69 | 6.16 | 6.4 | 2.72 | 0.63 | 0.56 | 4.18 | 0.6 | 0.71 | 1.98 | 0.25 | 1.06 | 2.89 | 0.72 | 2.01 | 0.65 | 4.8 | 0.13 | 1.28 | 0.4 | Dose/organ (Mus musculus [21]): 0.77; Dose/organ (Mus musculus [22]): 1.1; Dose/organ (Mus musculus [23]): 0.35; Dose/organ (Mus musculus [24]): 2.89; Dose/organ (Mus musculus [25]): 1.85; Dose/organ (Mus musculus [26]): 0.15; Dose/organ (Mus musculus [27]): 1.17; Dose/organ (Mus musculus [28]): 0.88; Dose/organ (Mus musculus [29]): 0.71; Dose/organ (Mus musculus [30]): 1.13; Dose/organ (Mus musculus [31]): 2.19
CC(C[18F])NC[C@@H](O)COc1cccc2[nH]c3ccccc3c12 (some centres not stated) | 0.63 | 3.29 | 8.13 | 2.98 | 0.85 | 0.57 | 5.1 | 0.42 | 0.67 | 2 | 0.63 | 1 | 3.14 | 1.57 | 3.3 | 0.93 | 0.84 | 0.3 | 1.67 | 0.14 | Dose/organ (Mus musculus [21]): 0.76; Dose/organ (Mus musculus [22]): 0.93; Dose/organ (Mus musculus [23]): 0.33; Dose/organ (Mus musculus [24]): 4.8; Dose/organ (Mus musculus [25]): 3; Dose/organ (Mus musculus [26]): 0.09; Dose/organ (Mus musculus [27]): 1.61; Dose/organ (Mus musculus [28]): 0.78; Dose/organ (Mus musculus [29]): 0.95; Dose/organ (Mus musculus [30]): 1; Dose/organ (Mus musculus [31]): 4.43

— ChEMBL document CHEMBL1127345, “Synthesis, binding properties, and 18F labeling of fluorocarazolol, a high-affinity beta-adrenergic receptor antagonist” (J Med Chem, 1994)
